Source: paper PMC8764296 (International Journal of Nanomedicine, 2022)

Assay: Liver microsomal stability
Format: in vitro ADME
Conditions: mouse liver microsomes 0.5 mg/mL, 50 μM, 37 °C, 4 hours incubation
Procedure, shortened: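 Compound at 50 μM (in vehicle or micelles), with coumarin as control, was preincubated 5 min at 37 °C with mouse liver microsomes (0.5 mg/mL) in PBS pH 7.4. Reactions were started with an NADPH-generating system (3 mM NADPH, 7.2 mM MgCl2, 6 mM G6P, 3 unit G6PDH) and sampled at 0, 5, 30 min and 1, 2, 4 h. Samples were DMSO-extracted for HPLC. ke from lnC versus t gave t1/2 and CL. Triplicate, mean and SD.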

- level remaining in liver microsome: 10.7 ± 2.2%
SMILES: O=c1ccc2ccccc2o1 [Coumarin]
